Screening data (PubChem)
Only some compounds are listed: those with a hit (about 3% of all), similar ones and a draw of the others.
MPTP inh: mitochondrial permeability transition pore inhibitors, primary screen, biochemical, isolated mouse mitochondria, absorbance | Ca2+ swelling absorbance, 30 min | inhibition, % at 10 µM | hit rate 1.4% among 360,000 | AID 602449, 2012;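 active = inhibition of 50% or more, scaled per plate between neutral and stimulator controls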;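 also: 0% = DMSO wells given calcium and 100% = 1 mM EGTA wells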
iPSC survival up: enhancers of single-cell hiPSC survival, primary screen, ATPlite luminescence; 100% = ROCK inhibitor wells, 0% = DMSO; survival enhancement, % at 20 µM; hit rate 0.044% among 360,000; in the data active = survival enhancement above about 18%;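 also: cells exposed to compounds for 16 hours before the ATP read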
UBC13 inh: UBC13 polyubiquitin chain formation inhibitors, primary screen, biochemical, TR-FRET, uHTS | inhibition, % at 20 µM | hit rate 0.47% among 330,000 | Ubiquitin-conjugating enzyme E2 N (Homo sapiens), P61088 | AID 485273, 2010; in the data active = inhibition above about 45%, passing the limit was not always enough
MIN6 prolif: inducers of MIN6 beta-cell proliferation, primary screen, ATP luminescence, uHTS; MIN6 cells proliferation, ATPlite luminescence, 48 h; cells starved in 0.2% serum; 100% = growth in 10% serum; proliferation, % at 10 µM; hit rate 0.29% among 330,000;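 active = compounds whose signal lies at least 3.5 SD above the mean of all wells on their plate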;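 also: 0% = DMSO-treated cells in low-serum medium and 100% = 10% serum control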
Exocytosis inh: LAMP-1 surface exposure blockers, TALL-104 cells – cell-based, flow cytometry, MLPCN library, primary screen; TALL-104 LAMP-1 surface exposure; cells stimulated with thapsigargin and PMA; inhibition, % at 10 µM; hit rate 0.66% among 360,000;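 active = inhibition above about 55%, limit read from the data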
Apaf1 inhib: inhibitors of human Apaf-1 apoptosome, primary screen, biochemical, DEVD-Rh110 fluorescence, uHTS. Apoptotic protease-activating factor 1 (Homo sapiens), O14727. reconstituted apoptosome caspase-3 activity. inhibition, % at 20 µM. hit rate 0.71% among 330,000. AID 489030, 2010; active = inhibition of at least 40% at 20 µM;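 also: plate controls were DMSO wells for no effect and DEVD-CHO caspase inhibitor wells for full effect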
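Material: cell-free apoptosome with Apaf-1, procaspase-3 and caspase-9; Buffer or medium: Hepes pH 7.5 with detergent and BSA; Reagent: cytochrome c trigger plus (Z-DEVD)2-Rh110 caspase-3 substrate; Times: compound with Apaf-1, dATP, procaspase-3 30 min, then 50 min reaction, room temperature; Technique: Rh110 fluorescence intensity.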
Casp3 UBC13 ctr: CASP3 inhibitor validation, counterassay for project on UBE2N polyubiquitination blockers, biochemical, one dose | AID 488856, 2010 | Recombinant caspase-3, Caspase-Glo 3/7 luminescence, 60 min | shares compounds with UBC13 inh | hit rate 4% among 1,400 | inhibition, % at 20 µM;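 active = mean inhibition across replicates above about 26%, limit read from the data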;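 also: plate controls were DMSO with caspase-3 for no effect and DMSO wells lacking enzyme for full effect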
UBC13 conf: UBC13 polyubiquitination inhibitors, single-point retest, confirmation, biochemical, TR-FRET, single concentration. shares compounds with UBC13 inh. inhibition, % at 10 µM. hit rate 68% among 1,400; in the data active = inhibition above about 45%
Apaf-1 inh conf2: Apaf-1 inhibitors, single-dose retest, confirmation, biochemical, fluorescence, DEVD-Rh110, 20 µM | AID 504614, 2011 | inhibition, % at 20 µM | shares compounds with Apaf1 inhib | reconstituted apoptosome, caspase-3 DEVD-Rh110 fluorescence | hit rate 25% among 1,800;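 active = mean inhibition of at least 40% at 20 µM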;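 also: plate controls were DMSO wells for no effect and DEVD-CHO caspase inhibitor control wells for full effect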
Rh110 interf inh: Rh110 fluorescence interference by putative Apaf-1 inhibitors, confirmation, artefact control for Apaf-1 inhibitor project, biochemical, 20 µM; shares compounds with Apaf1 inhib; quenched caspase reaction; 1,800 tested, under 10 active; activation (fluorescence interference), % at 20 µM;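 active = signal rise of 40% or more at 20 µM, treated as a fluorescence artifact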
Apaf1 inh interf: fluorescence interference of Apaf-1 inhibitor hits, dose response, artefact control for Apaf-1 inhibitor project; shares compounds with Apaf1 inhib; fluorescence interference counterscreen, Apaf-1 assay format; IC50, µM; 460 tested, under 10 active; call rule not given here
The depositor's hits bear a star; . = no result given.

SMILES	MPTP inh	iPSC survival up	UBC13 inh	MIN6 prolif	Exocytosis inh	Apaf1 inhib	Casp3 UBC13 ctr	UBC13 conf	Apaf-1 inh conf2	Rh110 interf inh	others
Cn1cc(S(=O)(=O)N2CCCC2)cc1C(=O)O	-1	0	-1	3	-3	-13	.	.	.	.
Cc1ccc(S(=O)(=O)Oc2ccc(/C=N/N=C3/NC(=O)C(CC(=O)O)S3)cc2)cc1 (configuration not stated)	-3	0	-14	-3	-7	7	.	.	.	.
O=C1C(O)=C(O)C(=O)c2ccccc21	0	3	-102	-4	-4	92*	.	.	67*	7	Apaf1 inh interf=>100
Brc1ccc2[nH]ncc2c1	3	4	-4	-1	0	-29	.	.	.	.
Cc1ccc(NC(=O)CN(C)C(=O)c2ccc3[nH]c4c(c3c2)CC(C)CC4)cc1 (configuration not stated)	1	0	66*	-2	-2	59*	-2	48*	45*	4	Apaf1 inh interf=>100
CCOCCCn1c(SCC(=O)Nc2cc(C(C)(C)C)nn2-c2ccccc2)nc2ccccc2c1=O	-1	-2	18	-3	-6	40*	.	.	23	8
Cc1ccc(CNc2nc(NCC3CC3)nc3ccsc23)c(C)c1	42	3	.	.	25	.	.	.	.	.
CCN1CCc2c(sc(NC(=O)c3ccc(C(=O)c4ccccc4)cc3)c2C(N)=O)C1	0	1	20	-7	12	44*	.	.	21	10
CCCCc1oc2ccccc2c1C(=O)c1cc(I)c(OCCN(CC)CC)c(I)c1	.	2	68*	-8	18	53*	0	58*	6	13
CC(=O)Nc1ccc(C(=O)N2CCCCC2c2cc(C(=O)NC(C)C)no2)cc1 (configuration not stated)	-3	0	.	.	-4	.	.	.	.	.
CC(=O)N(/N=C1\Sc2ccccc2C1=O)c1ccccc1C	3	-1	-40	-2	-6	90*	.	.	85*	11	Apaf1 inh interf=>100
CN(C)CCCNC(=O)c1ccccn1	-1	2	5	1	3	-6	.	.	.	.
Nc1ccc2nn(-c3ccccc3)nc2c1	0	-1	-15	-5	16	93*	.	.	32	14
Cc1nn(-c2ccccc2)c(Cl)c1C(=O)NNC(=O)c1ccccc1O	0	1	7	-4	-6	1	.	.	.	.
COc1cc(-c2nnc3n2CCCCC3)cc(OC)c1OC	2	-1	3	4	1	4	.	.	.	.
COc1cccc(-c2sc3ccc(OC)cc3c2-c2ccc(OCCN3CCCC3)cc2)c1	-1	-1	.	.	27	70*	.	.	20	6
CCC(C)(O)c1[nH]c2ccc(C(F)(F)F)cc2c1C (configuration not stated)	5	0	6	-5	3	10	.	.	.	.
COc1ccc(S(=O)(=O)N2CCCCCC2)cc1C(=O)N(C)Cc1c(F)cccc1Cl	0	0	23	-3	3	43*	.	.	31	4
C[C@H](c1ccccc1)N1C[C@@H](COCc2ccccc2)Oc2cc(N3CC[C@H](N(C)C)C3)ccc2S1(=O)=O	3	-1	.	.	53	.	.	.	.	.
O=C(CC[C@H]1O[C@@H](n2ccc(=O)[nH]c2=O)[C@H](O)[C@@H]1O)NCCN1CCOCC1	-2	1	.	.	0	.	.	.	.	.
CC(C)[C@@H]1CN=C(N)N1C[C@@H]1CCCN1C[C@H](C)N1C[C@@H](Cc2ccccc2)N(CCc2ccc(Cl)c(Cl)c2)C1=N	-2	-1	70*	1	2	54*	-2	46*	13	-1
COc1ccc(NC(=O)c2cc(-c3ccncc3)nc3ccc(Br)cc23)cc1OC	0	0	18	-7	3	45*	.	.	12	8
O=C(NCCc1ccccc1)c1ccc(NC(=O)C2CCCC2)cc1	0	1	.	.	-11	.	.	.	.	.
COc1ccccc1CC(=O)OC(C)C(=O)Nc1ccc(S(=O)(=O)N2CCCCC2)cc1 (configuration not stated)	0	-1	-7	0	0	5	.	.	.	.
O=S(=O)(CCNC1CC1)NC1CCCCC1	-2	-1	.	.	-13	.	.	.	.	.
